From ChEMBL document CHEMBL1128217, “Synthesis, structure-affinity relationships, and biological activities of ligands binding to retinoic acid receptor subtypes” (J Med Chem, 1995)

Key:
F9 [1] = assay: In vitro promotion of plasminogen activator secretion from F9 (murine teratocarcinoma) cells.; format: functional, cell-based; details: Mus musculus
Summary of the method: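 F9 murine teratocarcinoma cells grown in DMEM with 15% fetal bovine serum, exposed 3 days to a range of retinoid concentrations. Differentiation quantified by plasminogen activator secretion; AC50 (concentration giving half-maximal secretion) obtained by nonlinear regression.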

[2] = target: T1, Retinoic acid receptor gamma (Homo sapiens, UniProt P13631); assay: Binding affinity to retinoic acid receptor (RAR) gamma using [3H]CD 367 as radioligand
T1 sequence (P13631 whole entry): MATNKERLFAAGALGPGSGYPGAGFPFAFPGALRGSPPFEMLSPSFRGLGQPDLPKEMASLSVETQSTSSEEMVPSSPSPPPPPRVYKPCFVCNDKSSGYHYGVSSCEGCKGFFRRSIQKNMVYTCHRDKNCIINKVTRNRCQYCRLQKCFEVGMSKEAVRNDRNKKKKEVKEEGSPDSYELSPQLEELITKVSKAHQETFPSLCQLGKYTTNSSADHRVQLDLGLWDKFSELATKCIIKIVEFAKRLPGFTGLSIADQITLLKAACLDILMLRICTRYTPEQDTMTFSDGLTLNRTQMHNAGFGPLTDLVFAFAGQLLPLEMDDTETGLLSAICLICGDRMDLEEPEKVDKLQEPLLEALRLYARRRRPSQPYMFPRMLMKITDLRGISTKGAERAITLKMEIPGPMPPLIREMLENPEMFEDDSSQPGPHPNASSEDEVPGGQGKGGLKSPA

[3] = target: T2, Retinoic acid receptor beta (Homo sapiens, UniProt P10826); assay: Binding affinity to retinoic acid receptor beta using [3H]CD 367 as radioligand
T2 sequence (P10826 whole entry): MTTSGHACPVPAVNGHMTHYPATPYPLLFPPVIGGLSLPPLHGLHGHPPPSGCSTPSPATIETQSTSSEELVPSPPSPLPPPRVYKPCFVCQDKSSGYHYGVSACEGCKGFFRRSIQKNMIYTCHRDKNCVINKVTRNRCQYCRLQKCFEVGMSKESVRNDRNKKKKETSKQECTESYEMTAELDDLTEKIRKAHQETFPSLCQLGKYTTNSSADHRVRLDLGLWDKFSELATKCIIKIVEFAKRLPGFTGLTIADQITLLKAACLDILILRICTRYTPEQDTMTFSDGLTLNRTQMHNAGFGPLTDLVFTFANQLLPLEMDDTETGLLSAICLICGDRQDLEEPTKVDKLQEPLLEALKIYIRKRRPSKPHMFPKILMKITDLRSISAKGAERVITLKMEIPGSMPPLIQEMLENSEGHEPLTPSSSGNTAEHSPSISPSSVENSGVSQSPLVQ

[4] = target: T3, Retinoic acid receptor alpha (Homo sapiens, UniProt P10276); assay: Binding affinity to retinoic acid receptor alpha using [3H]CD 367 as radioligand
T3 sequence (P10276 whole entry): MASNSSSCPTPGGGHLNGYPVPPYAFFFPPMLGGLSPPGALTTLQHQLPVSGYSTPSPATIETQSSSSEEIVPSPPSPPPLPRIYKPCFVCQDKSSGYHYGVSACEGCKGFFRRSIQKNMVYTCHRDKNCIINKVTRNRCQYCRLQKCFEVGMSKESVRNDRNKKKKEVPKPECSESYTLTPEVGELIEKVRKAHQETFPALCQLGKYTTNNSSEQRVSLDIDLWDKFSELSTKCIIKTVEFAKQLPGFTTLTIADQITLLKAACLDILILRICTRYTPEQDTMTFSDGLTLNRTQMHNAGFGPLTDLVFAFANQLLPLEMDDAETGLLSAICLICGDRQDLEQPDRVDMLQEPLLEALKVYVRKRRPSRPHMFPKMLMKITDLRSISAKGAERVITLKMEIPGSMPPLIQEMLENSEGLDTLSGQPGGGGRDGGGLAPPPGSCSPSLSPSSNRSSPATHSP

F9 [5] = assay: Compound was evaluated for its inhibitory activity against F9 murine teratocarcinoma cell differentiation; NA=not active; format: functional, cell-based, Mus musculus
F9 [6] = assay: Compound was evaluated for its inhibitory activity against F9 murine teratocarcinoma cell differentiation;NA=not active; format: functional, cell-based, Mus musculus
F9 [7] = assay: Compound was evaluated for its inhibitory activity against F9 murine teratocarcinoma cell differentiation; format: functional, cell-based; details: Mus musculus

Compound	AC50 (F9 [1]) [nM]	Ki [2] [nM]	Ki [3] [nM]	Ki [4] [nM]	AC50 (F9 [5])	AC50 (F9 [6])	IC50 (F9 [6])	IC50 (F9 [7]) [nM]
COc1ccc(/C(C)=C/c2ccc(C(=O)O)cc2)cc1C1(C)CCCCC1	30	29	17	420	–	–	–	–
O=C(O)c1ccc2cc(-c3ccc(OCC(O)CO)c(C45CC6CC(CC(C6)C4)C5)c3)ccc2c1 (centres undefined)	83	151	89	5000	–	–	–	–
COc1ccc(-c2ccc3cc(C(=O)O)ccc3c2)cc1C(C)(C)C	200	426	36	6500	–	–	–	–
C/C(=C\c1ccc(C(=O)O)cc1)c1ccc(O)c(C2(C)CCCCC2)c1	300	27	90	1060	–	–	–	–
O=C(O)c1ccc2cc(-c3ccc(CC(O)CO)c(C45CC6CC(CC(C6)C4)C5)c3)ccc2c1 (centres undefined)	100	34	158	> 10000	–	–	–	–
COc1ccc(-c2ccc3cc(C(=O)O)ccc3c2)cc1C1(C)CCCCC1	150	160	26	1120	–	–	–	–
CC1(C)CCC(C)(C)c2cc(-c3ccc4cc(C(=O)O)ccc4c3)ccc21	15	40	13	580	–	–	–	–
COc1ccc(-c2ccc3cc(C(=O)O)ccc3c2)cc1C12CC3CC(CC(C3)C1)C2	37	–	34	1100	–	–	–	–
CCCCCCOc1ccc(-c2ccc3cc(C(=O)O)ccc3c2)cc1C12CC3CC(CC(C3)C1)C2	–	> 10000	> 10000	> 10000	Not Active	–	–	–
O=C(O)c1ccc2cc(-c3ccc(O)c(C45CC6CC(CC(C6)C4)C5)c3)ccc2c1 [O-DEMETHYLATED ADAPALENE]	33	–	2480	6500	–	–	–	–
CC1=C(/C=C/C(C)=C/C=C/C(C)=C/C(=O)O)C(C)(C)CCC1 [TRETINOIN]	200	–	–	–	–	–	–	–
CC1(C)CCC(C)(C)c2cc3cc(-c4ccc(C(=O)O)cc4)ccc3cc21	0.46	2	3	5.3	–	–	–	–
O=C(O)c1ccc(/C=C/c2ccc(O)c(C34CC5CC(CC(C5)C3)C4)c2)cc1	1	20	70	610	–	–	–	–
C/C(=C\c1ccc(C(=O)O)cc1)c1ccc(O)c(C23CC4CC(CC(C4)C2)C3)c1	66	53	1240	1140	–	–	–	–
O=C(O)c1ccc2cc(-c3ccc(CO)c(C45CC6CC(CC(C6)C4)C5)c3)ccc2c1	460	386	156	> 10000	–	–	–	–
CC(C)(C)c1cc(-c2ccc3cc(C(=O)O)ccc3c2)ccc1O	–	200	3550	> 10000	–	Not Active	Not Active	–
CC1(C)CCOc2ccc(-c3ccc4cc(C(=O)O)ccc4c3)cc21	300	860	210	8500	–	–	–	–
C/C(=C\c1ccc(C(=O)O)cc1)c1ccc(O)c(C(C)(C)C)c1	–	85	105	834	–	Not Active	–	700
COc1ccc(/C(C)=C/c2ccc(C(=O)O)cc2)cc1C(C)(C)C	30	13	12	130	–	–	–	–
O=C(O)c1ccc2cc(-c3ccc(CCCO)c(C45CC6CC(CC(C6)C4)C5)c3)ccc2c1	7.5	72	21	695	–	–	–	–
COc1ccc(/C(C)=C/c2ccc(C(=O)O)cc2)cc1C12CC3CC(CC(C3)C1)C2	100	95	105	460	–	–	–	–
CC1(c2cc(-c3ccc4cc(C(=O)O)ccc4c3)ccc2O)CCCCC1	175	121	660	> 10000	–	–	–	–
O=C(O)c1ccc2cc(-c3ccc(C(=O)O)c(C45CC6CC(CC(C6)C4)C5)c3)ccc2c1	2000	> 10000	> 10000	> 10000	–	–	–	–
C/C(=C\c1ccc(C(=O)O)cc1)c1ccc2c(c1)C(C)(C)CCC2(C)C	0.78	–	–	–	–	–	–	–
O=C(O)c1ccc2cc(-c3ccc(C(O)CO)c(C45CC6CC(CC(C6)C4)C5)c3)ccc2c1 (centres undefined)	73	153	288	> 10000	–	–	–	–
